High-throughput results deposited in PubChem BioAssay by The Scripps Research Institute Molecular Screening Center.
Most compounds without a hit are left out; they make up all but 1.8% or so of the library.
CHRM5 antagonist – blocks acetylcholine activation of human M5 receptor; CHO-hM5 cells, Fluo-8 calcium fluorescence, ACh EC80; inhibition, % at 3 µM; 360,000 compounds, 0.59% hits; AID 624040;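 active = inhibition above a per-plate cutoff, the mean of that plate's test compounds plus 3 SD, cut at about 27% in these data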;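 note: 0% = acetylcholine EC80 with DMSO and 100% = DMSO without agonist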
CHRM4 PAM – potentiates acetylcholine response at human M4 receptor; 360,000 compounds, 0.4% hits; activation, % at 3 µM; P08173; CHO-K1 hM4/Gqi5, Fluo-8 calcium fluorescence, ACh EC20; 0% = ACh EC20, 100% = maximal ACh;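 active = activation above its plate's cutoff, the mean activation of sample wells plus 3 SD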
Target sequence (P08173 whole entry, looked up): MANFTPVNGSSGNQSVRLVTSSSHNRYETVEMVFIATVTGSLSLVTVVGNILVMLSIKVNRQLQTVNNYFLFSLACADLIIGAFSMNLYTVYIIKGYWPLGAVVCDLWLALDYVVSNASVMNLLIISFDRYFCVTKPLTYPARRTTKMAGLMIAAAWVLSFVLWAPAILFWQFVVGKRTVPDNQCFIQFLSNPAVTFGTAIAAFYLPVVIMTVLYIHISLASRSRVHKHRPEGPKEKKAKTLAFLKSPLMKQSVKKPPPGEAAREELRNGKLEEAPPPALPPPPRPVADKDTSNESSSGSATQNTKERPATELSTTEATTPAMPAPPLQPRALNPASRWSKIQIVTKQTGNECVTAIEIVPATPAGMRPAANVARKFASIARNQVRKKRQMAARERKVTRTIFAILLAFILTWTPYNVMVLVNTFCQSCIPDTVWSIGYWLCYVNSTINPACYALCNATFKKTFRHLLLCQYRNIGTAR
CHRM4 agonist – CHRM4 agonism in calcium assay; 360,000 compounds, 0.14% hits; CHO-K1 hM4/Gqi5, Fluo-8 calcium fluorescence; vehicle 0%, full acetylcholine response 100%; activation, % at 3 µM; P08173;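 active = activation above the run mean over all test wells plus 3 SD, cut at about 32% in these data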;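 note: peak over basal fluorescence ratio per well then scaled between controls; 0% = DMSO wells and 100% = acetylcholine at EC100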
M4 antag – CHRM4 antagonism in calcium assay; AID 624125; inhibition, % at 3 µM; 360,000 compounds, 0.73% hits; CHO-hM4 cells, ACh EC80, Fluo-8 calcium fluorescence;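 active = inhibition above its plate's cutoff, the mean inhibition of sample wells plus 3 SD, cut at about 27% in these data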;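 note: 0% = acetylcholine EC80 with DMSO and 100% = DMSO without agonist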
CHRM5 PAM – potentiates acetylcholine response at human M5 receptor. P08912. CHO-K1 hM5, Fluo-8 calcium, ACh EC20 PAM; 0% = ACh EC20, 100% = ACh EC100. activation, % at 3 µM. 360,000 compounds, 0.3% hits;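 active = activation above the run cutoff, the mean activation of all test compounds plus 3 SD, cut at about 18% in these data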
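Test system: CHO-K1 hM5 cells / Doses: single-point, 3 µM nominal / Times: Post-acetylcholine fluorescence recording 140 s / Technique: Fluo-8 calcium fluorescence / Measure: Max/basal fluorescence ratio as % of EC20–EC100 ACh window / Benchmarks: low control EC20 acetylcholine (0%), high control EC100 acetylcholine (100%) / Replicates: one well per compound, no replicates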
CHRM5 agonist – agonists of human muscarinic M5 receptor (CHRM5); P08912; CHO-K1 hM5 cells, Fluo-8 calcium fluorescence; 0% DMSO wells, 100% maximal acetylcholine response; activation, % at 3 µM; 360,000 compounds, 0.19% hits;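 active = activation above the run's mean over test compounds plus 3 SD, cut at about 23% in these data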;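 note: signal is peak over basal fluorescence ratio across the kinetic read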
* marks the source's active call; other numbers are inactive results.

How did C[C@H](CO)N1C[C@H](C)[C@@H](CN(C)Cc2ccccc2)Oc2ccc(NC(=O)Cn3cnnn3)cc2C1=O do in these assays?
CHRM5 antagonist: -21; CHRM4 PAM: 6; CHRM4 agonist: 1; M4 antag: -11; CHRM5 PAM: 9; CHRM5 agonist: -2

How did Cc1ccc(N(Cc2cc(=O)[nH]c3ccccc23)C(=O)C(C)C)c(C)c1 do in these assays?
CHRM5 antagonist: 6; CHRM4 PAM: -11; CHRM4 agonist: -1; M4 antag: 46*; CHRM5 PAM: 0; CHRM5 agonist: 0

Results for COc1ccc(NC(=O)c2cc(S(=O)(=O)Nc3ccc(OC)cc3)cs2)cc1 ?
CHRM5 antagonist: 16; CHRM4 PAM: -23; CHRM4 agonist: 10; M4 antag: 15; CHRM5 PAM: -17; CHRM5 agonist: 2

Results for CCC(C)(C)c1ccc(OCCCC[n+]2cccc(C)c2)c(C(C)(C)CC)c1 ?
CHRM5 antagonist: 28*; CHRM4 PAM: -17; CHRM4 agonist: 2; M4 antag: 47*; CHRM5 PAM: -21; CHRM5 agonist: -10

What do the screens show for `COc1ccc(CCNc2ncnc3sccc23)cc1OC`?
CHRM5 antagonist: 48*; CHRM4 PAM: -24; CHRM4 agonist: 21; M4 antag: 40*; CHRM5 PAM: -30; CHRM5 agonist: 6

What do the screens show for `c1ccc2c(c1)CCc1ccccc1C2=C1CCNCC1`?
CHRM5 antagonist: 99*; CHRM4 PAM: -61; CHRM4 agonist: 2; M4 antag: 99*; CHRM5 PAM: -32; CHRM5 agonist: -19

How did COc1ccc(CCNc2ncnc3[nH]ncc23)cc1OC do in these assays?
CHRM5 antagonist: -2; CHRM4 PAM: 3; CHRM4 agonist: 7; M4 antag: -15; CHRM5 PAM: -2; CHRM5 agonist: 2

What do the screens show for `CCc1ccc(C(=O)Nc2ccc3c(c2)n(C)c(=O)n3C)cc1`?
CHRM5 antagonist: -18; CHRM4 PAM: -4; CHRM4 agonist: 1; M4 antag: -6; CHRM5 PAM: 24*; CHRM5 agonist: 2

Results for COc1ccc(CCNCc2ccc(-c3ccccc3)cc2)cc1OC ?
CHRM5 antagonist: -7; CHRM4 PAM: -11; CHRM4 agonist: 34*; M4 antag: 7; CHRM5 PAM: 6; CHRM5 agonist: 9

Results for CCOC(=O)C1CCN(c2ncnc3c(C)csc23)CC1 ?
CHRM5 antagonist: 20; CHRM4 PAM: -46; CHRM4 agonist: 22; M4 antag: 35*; CHRM5 PAM: -32; CHRM5 agonist: 6

How did CCn1ccnc1CN(C)C(=O)c1ccc(OC2CCN(CCc3ccccc3)CC2)cc1 do in these assays?
CHRM5 antagonist: 47*; CHRM4 PAM: -12; CHRM4 agonist: 1; M4 antag: 43*; CHRM5 PAM: -16; CHRM5 agonist: -11

How did CC(Sc1ccc(Cl)cc1)C(=O)Nc1ccc(S(=O)(=O)N2CCOCC2)cc1 (stereo unspecified) do in these assays?
CHRM5 antagonist: 6; CHRM4 PAM: -7; CHRM4 agonist: 26; M4 antag: -4; CHRM5 PAM: 7; CHRM5 agonist: 39*

How did CCC(C)N(C(=O)COC(=O)CCc1c[nH]c2ccccc12)C1CCS(=O)(=O)C1 (stereo unspecified) do in these assays?
CHRM5 antagonist: -14; CHRM4 PAM: 6; CHRM4 agonist: 4; M4 antag: -10; CHRM5 PAM: -2; CHRM5 agonist: -3

How did CN1CCCC(CC2c3ccccc3Sc3ccccc32)C1 (stereo unspecified) do in these assays?
CHRM5 antagonist: 99*; CHRM4 PAM: -18; CHRM4 agonist: 11; M4 antag: 99*; CHRM5 PAM: -19; CHRM5 agonist: 2

How did Cc1cccc(C)c1NC(=O)C(c1cc2ccccc2o1)N1CCC(c2ccccc2)CC1 (stereo unspecified) do in these assays?
CHRM5 antagonist: -2; CHRM4 PAM: -3; CHRM4 agonist: 1; M4 antag: -1; CHRM5 PAM: 2; CHRM5 agonist: 2

Results for CCNc1nc(NC(C)(C)C)nc(N(C#N)CC)n1 ?
CHRM5 antagonist: -2; CHRM4 PAM: -33; CHRM4 agonist: 0; M4 antag: 61*; CHRM5 PAM: 3; CHRM5 agonist: 6

How did Fc1ccccc1CNC(=S)Nc1cccc(C(F)(F)F)c1 do in these assays?
CHRM5 antagonist: 27*; CHRM4 PAM: -23; CHRM4 agonist: 14; M4 antag: 9; CHRM5 PAM: -20; CHRM5 agonist: 6

Results for OC(C#CCN1CCCCC1)(c1ccccc1)c1ccccc1 ?
CHRM5 antagonist: 100*; CHRM4 PAM: -18; CHRM4 agonist: 2; M4 antag: 100*; CHRM5 PAM: -36; CHRM5 agonist: -21

Results for O=C(N/C(=C/c1cccc([N+](=O)[O-])c1)C(=O)N1CCCCC1)c1ccco1 ?
CHRM5 antagonist: 32*; CHRM4 PAM: -4; CHRM4 agonist: 2; M4 antag: -6; CHRM5 PAM: -10; CHRM5 agonist: -3

Results for CCOC(=O)[C@]12CCCC=C1N(Cc1ccco1)C(=O)[C@H](CC(=O)N1CCN(C(=O)c3ccco3)CC1)C2 ?
CHRM5 antagonist: -3; CHRM4 PAM: 24*; CHRM4 agonist: -2; M4 antag: -3; CHRM5 PAM: 5; CHRM5 agonist: 6

What do the screens show for `CCc1ccc(Cn2nnc(C(=O)Nc3cccc(C)c3)c2N)cc1`?
CHRM5 antagonist: 3; CHRM4 PAM: 2; CHRM4 agonist: 4; M4 antag: 5; CHRM5 PAM: -3; CHRM5 agonist: 6

Results for Cn1cc(C(=O)CCl)c2ccccc21 ?
CHRM5 antagonist: -2; CHRM4 PAM: -4; CHRM4 agonist: 0; M4 antag: 1; CHRM5 PAM: -4; CHRM5 agonist: 2

Results for Fc1ccc(C2CCNCC2COc2ccc3c(c2)OCO3)cc1 (stereo unspecified) ?
CHRM5 antagonist: 20; CHRM4 PAM: -19; CHRM4 agonist: 12; M4 antag: 20; CHRM5 PAM: -17; CHRM5 agonist: 2

How did CCc1nc2c(OCc3cc(Cl)cc(Cl)c3)cccn2c1N(C)C(=O)Nc1ccccc1OC do in these assays?
CHRM5 antagonist: -7; CHRM4 PAM: -2; CHRM4 agonist: -1; M4 antag: -1; CHRM5 PAM: 0; CHRM5 agonist: -2

How did CCOC(=O)/C(=C\C=C1/Sc2ccccc2N1CC)C(C)=O do in these assays?
CHRM5 antagonist: 10; CHRM4 PAM: -29; CHRM4 agonist: 52*; M4 antag: 4; CHRM5 PAM: -15; CHRM5 agonist: 36*

How did CCOC(=O)c1cnc(SCCc2ccccc2)nc1N do in these assays?
CHRM5 antagonist: -7; CHRM4 PAM: 35*; CHRM4 agonist: -3; M4 antag: 2; CHRM5 PAM: 3; CHRM5 agonist: -5
